The text below walks through data of ChEMBL document CHEMBL4513216, “Probing the Open Global Health Chemical Diversity Library for Multistage-Active Starting Points for Next-Generation Antimalarials” (ACS Infect Dis, 2020).

This data set in a line: Toxicity liver stage against HepG2, at 10uM. In kind it is cell-based. Details: test concentration 10 uM, cell line HepG2-A16-CD81EGFP. The conditions noted are these: human, HepG2-A16-CD81EGFP cells; read-out: INHIBITION
A digest of the protocol: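 Uninfected HepG2-A16-CD81EGFP cells, 3 × 10^3 per well, 1536-well, plated on prespotted compound at 10 μM final, parasite-free screening media added to match infected plates; puromycin 10 μM positive, DMSO 0.5% negative; run in parallel with 48 h PbLuc assay at 37 °C, 5% CO2; viability by CellTiter-Glo luminescence, normalized to controls.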
For `O=c1cc(Cn2ccnc2)nc2n1CCCN(Cc1ccco1)C2`, the cytotoxicity at 10 µM is 7.77%.

Take `Cc1ccnc(C2COCCN2C)n1` (stereo not given): the cytotoxicity at 10 µM worked out at 3.59%.

With `CC(C)C(=O)N1CCCc2c(cnn2-c2ccccc2)C1`, the cytotoxicity at 10 µM was found to be 11%.

Regarding `CNC(=O)C1(CCCc2ccccn2)CCN1Cc1coc(C)n1` (stereo not given), the cytotoxicity at 10 µM was 19.7%.

Turning to `Cc1cc(C2CCN(S(=O)(=O)N(C)C)CC2)ccn1`, the cytotoxicity at 10 µM was -13%.

For `CCCn1cc(C(=O)N2CCCC2(C)c2nc(C)cc(N)n2)cn1` (stereo not given), the cytotoxicity at 10 µM is -1.13%.

`Cc1cnc(-c2nc(O)c3c(n2)CN(C(=O)C2CCCO2)CC3)cn1` (stereo not given): the cytotoxicity at 10 µM is -0.661%.

With `Cn1cc(CN2CCCC(c3nccnc3-c3cccc(F)c3)C2)cn1` (stereo not given), the cytotoxicity at 10 µM was determined as 0.954%.

As to `CCS(=O)(=O)CC(=O)Nc1ccc2oc(C3CC3)nc2c1`, the cytotoxicity at 10 µM was -5.4%.

`CCn1nnnc1-c1cccc(NC(=O)CCc2cnn(C)c2)c1`: the cytotoxicity at 10 µM is -6.19%.

As for `CS(=O)(=O)CCCNC(=O)Nc1sc2ccccc2c1Cl`, the cytotoxicity at 10 µM is 6.54%.

In the case of `Cn1ccc(C(=O)N2CCCC2c2ccc3c(c2)OCCO3)cc1=O` (stereo not given), the cytotoxicity at 10 µM came to 12.3%.

On to `COC(=O)N1CCC(Nc2ccc(C#N)c(Cl)c2)C1` (stereo not given), for which the cytotoxicity at 10 µM was -8.21%.

In the case of `CC(C)CC(CNC(=O)c1cccnc1Oc1cccnc1)N(C)C` (stereo not given), the cytotoxicity at 10 µM was determined as 1.44%.

For the molecule `Cn1nc2c(cc1=O)CN(Cc1nc3ccccc3c(=O)[nH]1)CC2`, the cytotoxicity at 10 µM is -7.64%.

For `CCN1CCC(NC(=O)CN2CCCC(NS(C)(=O)=O)C2)CC1` (stereo not given), the cytotoxicity at 10 µM amounted to 2.94%.

Regarding `Cc1nccn1-c1cc(CNC(=O)C2CCC(=O)N2)ccn1` (stereo not given), the cytotoxicity at 10 µM was -1.24%.

For the molecule `Cc1cnc(C(=O)N2CCCN(Cc3cnn(C(C)C)c3)CC2)cn1`, the cytotoxicity at 10 µM stood at 1.28%.

For `CCc1cc(NC(=O)C2CCCN(C(=O)c3ccncc3)C2)[nH]n1` (stereo not given), the cytotoxicity at 10 µM is -8.18%.

In the case of `COC(=O)Cc1cccc(NC(=O)Cc2cc(C)[nH]n2)c1`, the cytotoxicity at 10 µM was -2.45%.

Consider `Oc1ncccc1-c1nc(-c2cccc(CN3CCOCC3)c2)no1`, for which the cytotoxicity at 10 µM was -11.8%.

As to `OCCCN(CCn1cncn1)c1ccccc1`, the cytotoxicity at 10 µM is -4.04%.

For the molecule `O=C(Nc1nnn[nH]1)c1ccc(-n2cccc2)c(F)c1`, the cytotoxicity at 10 µM was -1.63%.

As for `Cc1nn(CN(CC2CCOC2)C2CC2)c(=O)c2ccccc12` (stereo not given), the cytotoxicity at 10 µM came out at 4.77%.

For the molecule `Cc1csc(N(C)C(=O)C(c2c(F)cccc2Cl)N(C)C)n1` (stereo not given), the cytotoxicity at 10 µM is -44.3%.

With `O=S(=O)(CC1CCCCO1)Nc1c(F)cccc1-n1cccn1` (stereo not given), the cytotoxicity at 10 µM is 3.44%.

For the molecule `CN1CCN(Cc2cnc3n2CCN(C(=O)c2cscn2)C3)CC1`, the cytotoxicity at 10 µM is -78.2%.

As to `CN(C)CCn1ccnc1C1CCN(C(=O)CCC(F)(F)F)CC1`, the cytotoxicity at 10 µM is -0.734%.

In the case of `O=c1[nH]c(-c2ccccc2)nc2c1CCN(S(=O)(=O)N1CCCC1)C2`, the cytotoxicity at 10 µM came to 3.86%.

Regarding `COc1ccccc1-c1ccc(NCc2cn3c(n2)SCC3)nn1`, the cytotoxicity at 10 µM was determined as 8.62%.

On to `CC(C)c1nnc(NCc2cc3n(n2)CCN(C2CCCCC2)C3)s1`, for which the cytotoxicity at 10 µM is -4.63%.

Take `COc1ccc(/C=C/CN2CCN(c3nccnc3C)CC2)cc1`: the cytotoxicity at 10 µM is -8.47%.

`O=C1NC[C@@]2(C(=O)O)CN(Cc3cccc(OC4CCCC4)c3)C[C@@H]12`: the cytotoxicity at 10 µM is -2.34%.

Turning to `CC1CN(CC(=O)Nc2ccncc2)CCN1Cc1nccn1C` (stereo not given), the cytotoxicity at 10 µM was -13.7%.

In the case of `CCCc1noc(CN2CCN(CCO)CC2)n1`, the cytotoxicity at 10 µM is -12.1%.

Consider `Cc1cc(CN2CCN(CCOc3cccc(C#N)c3)CC2)no1`, for which the cytotoxicity at 10 µM is -11.6%.

With `O=C(NCCN1CCc2ccccc2C1)c1scnc1Cl`, the cytotoxicity at 10 µM is -4.84%.

For the molecule `O=C(c1ccc(Br)o1)N1CCCCC1Cn1cccn1` (stereo not given), the cytotoxicity at 10 µM was -5.31%.

Turning to `CNS(=O)(=O)c1cccc(CNc2ccc(C(F)(F)F)nn2)c1`, the cytotoxicity at 10 µM is -11.4%.

Regarding `CCN1CCC2(CC1)CC(COC)N(Cc1csc(C)n1)C2` (stereo not given), the cytotoxicity at 10 µM is 6.68%.
